Source: ChEMBL document CHEMBL4028864 (J Med Chem, 2017)
Calls of active or inactive are those of the source. No cut-off for these calls is given here.

Legend:
[1] = Cytotoxicity against human AC10 cells assessed as cell viability at 100 uM after 24 hrs by CellTiter-Glo assay relative to control; assay type: cell-based; settings: read-out: Activity
How it was run: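 AC10 human cardiomyocytes seeded at 5000 cells/well the day before treatment. Cells were exposed for 24 h at 37 °C to a range of 0.315–100 μM final (0.5% DMSO). Viability was read by CellTiter-Glo luminescence.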

[2] = target: Histone deacetylase 8 (Homo sapiens, UniProt Q9BY41); experiment: Inhibition of C-terminal His tagged human recombinant HDAC8 (1 to 377 residues) expressed in Baculovirus infected insect cells in presence of ATP
How it was run: (§1)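 HDAC enzyme inhibition was run by a contract laboratory.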

[3] = target: Histone deacetylase 1 (Homo sapiens, UniProt Q13547); experiment: Inhibition of C-terminal FLAG His tagged full length human recombinant HDAC1 (1 to 482 residues) expressed in baculovirus infected sf21 cells using RHKKAc as substrate in presence of ATP
[4] = target: T1, Tyrosine-protein kinase JAK3 (Homo sapiens, UniProt P52333); experiment: Inhibition of human JAK3 using GEEEEYFELVKKKK as substrate in presence of [gamma-33P]-ATP
T1 sequence (P52333 whole entry): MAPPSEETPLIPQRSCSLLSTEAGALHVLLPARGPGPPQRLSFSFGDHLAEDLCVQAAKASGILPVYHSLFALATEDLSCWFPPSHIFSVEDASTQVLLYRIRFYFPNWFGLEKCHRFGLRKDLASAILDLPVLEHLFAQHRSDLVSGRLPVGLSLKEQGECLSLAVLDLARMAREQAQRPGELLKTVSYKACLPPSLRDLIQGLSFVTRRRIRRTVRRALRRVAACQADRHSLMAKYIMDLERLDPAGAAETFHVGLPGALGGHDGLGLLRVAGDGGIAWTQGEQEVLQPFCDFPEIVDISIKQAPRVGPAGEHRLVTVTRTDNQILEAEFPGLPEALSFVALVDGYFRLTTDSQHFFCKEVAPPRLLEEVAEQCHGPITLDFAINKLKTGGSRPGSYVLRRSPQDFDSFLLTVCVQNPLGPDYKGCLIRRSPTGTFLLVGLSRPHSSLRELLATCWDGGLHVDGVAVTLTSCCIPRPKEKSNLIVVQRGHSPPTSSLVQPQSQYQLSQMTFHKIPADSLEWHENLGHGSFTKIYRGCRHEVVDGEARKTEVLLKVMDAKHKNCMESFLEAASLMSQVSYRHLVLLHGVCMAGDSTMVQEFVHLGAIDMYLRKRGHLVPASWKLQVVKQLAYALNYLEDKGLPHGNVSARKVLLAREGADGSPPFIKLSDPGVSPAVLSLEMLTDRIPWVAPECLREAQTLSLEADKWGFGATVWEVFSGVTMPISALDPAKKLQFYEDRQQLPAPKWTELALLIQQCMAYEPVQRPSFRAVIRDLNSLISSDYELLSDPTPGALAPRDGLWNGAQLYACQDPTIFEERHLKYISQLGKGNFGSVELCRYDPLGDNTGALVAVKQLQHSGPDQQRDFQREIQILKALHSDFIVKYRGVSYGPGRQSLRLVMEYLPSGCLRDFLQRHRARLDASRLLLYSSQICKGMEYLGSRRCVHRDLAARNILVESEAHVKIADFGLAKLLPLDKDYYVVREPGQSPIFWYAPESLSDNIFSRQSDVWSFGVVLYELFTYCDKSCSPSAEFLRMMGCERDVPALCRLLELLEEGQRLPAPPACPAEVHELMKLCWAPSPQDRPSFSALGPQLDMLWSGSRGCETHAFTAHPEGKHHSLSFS
How it was run: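 Kinase inhibition was tested by radiometric "Hotspot" profiling at a contract laboratory with 10 μM ATP.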

[5] = target: Tyrosine-protein kinase JAK2 (Homo sapiens, UniProt O60674); experiment: Inhibition of wild type human JAK2 (A829 to G1132 residues) expressed in mammalian cells assessed as residual activity at 1 uM by KINOMEscan assay relative to control; assay type: cell-based
[6] = target: Rho-associated protein kinase 2 (Homo sapiens) (UniProt O75116); experiment: Inhibition of wild type human ROCK2 (M1 to T431 residues) expressed in mammalian cells assessed as residual activity at 1 uM by KINOMEscan assay relative to control; assay type: cell-based
[7] = target: Inhibitor of nuclear factor kappa-B kinase subunit beta (Homo sapiens) (UniProt O14920); experiment: Inhibition of wild type human IKKbeta (M1 to S756 residues) expressed in mammalian cells assessed as residual activity at 1 uM by KINOMEscan assay relative to control; assay type: cell-based
[8] = target: Histone deacetylase 4 (Homo sapiens) (UniProt P56524); experiment: Inhibition of N-terminal GST tagged/C-terminal His tagged human recombinant HDAC4 (627 to 1084 residues) expressed in Baculovirus infected insect cells in presence of ATP; settings: concentration not given here; how it was run: as §1
[9] = tested on: MDA-MB-231; experiment: cells; assay type: functional, cell-based; settings: Homo sapiens, MDA-MB-231, 72 h
[10] = tested on: PC-3; experiment: cells; assay type: functional, cell-based; settings: Homo sapiens, PC-3, 72 h
[11] = tested on: HEL 92.1.7; experiment: cells; assay type: functional, cell-based; settings: Homo sapiens, HEL 92.1.7, 36 h
[12] = tested on: KG-1; experiment: cells; assay type: functional, cell-based; settings: Homo sapiens, KG-1, 48 h
[13] = tested on: MOLM-14; experiment: cells; assay type: functional, cell-based; settings: Homo sapiens, MOLM-14, 48 h
[14] = tested on: MV4-11; experiment: cells; assay type: functional, cell-based; settings: Homo sapiens, MV4-11, 48 h
[15] = cells; assay type: functional, cell-based; settings: Homo sapiens, NKYS, 48 h
[16] = cells; assay type: functional, cell-based; settings: Homo sapiens, KHYG, 48 h
[17] = target: Protein deacetylase HDAC6 (Homo sapiens) (UniProt Q9UBN7); experiment: Inhibition of HDAC6 in human KMS-12-BM cells assessed as increase in acetylated tubulin level up to 6 uM after 16 hrs by immunoblotting analysis; assay type: cell-based
How it was run: (§2)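 KMS-12-BM and MOLM-14 cells were treated for 16 h and then lysed. Acetylated tubulin was detected by immunoblotting, and membranes were reprobed for total tubulin as loading control.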

[18] = target: Protein deacetylase HDAC6 (Homo sapiens) (UniProt Q9UBN7); experiment: Inhibition of HDAC6 in human MOLM14 cells assessed as increase in acetylated tubulin level up to 3 uM after 16 hrs by immunoblotting analysis; assay type: cell-based; how it was run: as §2
[19] = tested on: KMS-12-BM; experiment: Induction of apoptosis in human KMS-12-BM cells assessed as increase in cleaved PARP level at 1 to 6 uM after 24 hrs by immunoblotting analysis; assay type: functional, cell-based
How it was run: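 KMS-12-BM and MOLM-14 cells were treated for 24 h and then lysed. Cleaved PARP was detected by immunoblotting.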

[20] = tested on: Plasma; experiment: Drug uptake in Wistar rat plasma at 5 mg/kg, po administered via gavage or 1 mg/kg, iv up to 2 hrs by LC-MS/MS analysis; assay type: ADME, organism-based; settings: in vivo
How it was run: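 Wistar rats dosed once at 5 mg/kg po or 1 mg/kg iv. Plasma levels were followed as mean ± SEM over 24 h postdose and checked against the limit of quantitation at each time point.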

Protein deacetylase HDAC6 (Homo sapiens), sequence (Q9UBN7 whole entry): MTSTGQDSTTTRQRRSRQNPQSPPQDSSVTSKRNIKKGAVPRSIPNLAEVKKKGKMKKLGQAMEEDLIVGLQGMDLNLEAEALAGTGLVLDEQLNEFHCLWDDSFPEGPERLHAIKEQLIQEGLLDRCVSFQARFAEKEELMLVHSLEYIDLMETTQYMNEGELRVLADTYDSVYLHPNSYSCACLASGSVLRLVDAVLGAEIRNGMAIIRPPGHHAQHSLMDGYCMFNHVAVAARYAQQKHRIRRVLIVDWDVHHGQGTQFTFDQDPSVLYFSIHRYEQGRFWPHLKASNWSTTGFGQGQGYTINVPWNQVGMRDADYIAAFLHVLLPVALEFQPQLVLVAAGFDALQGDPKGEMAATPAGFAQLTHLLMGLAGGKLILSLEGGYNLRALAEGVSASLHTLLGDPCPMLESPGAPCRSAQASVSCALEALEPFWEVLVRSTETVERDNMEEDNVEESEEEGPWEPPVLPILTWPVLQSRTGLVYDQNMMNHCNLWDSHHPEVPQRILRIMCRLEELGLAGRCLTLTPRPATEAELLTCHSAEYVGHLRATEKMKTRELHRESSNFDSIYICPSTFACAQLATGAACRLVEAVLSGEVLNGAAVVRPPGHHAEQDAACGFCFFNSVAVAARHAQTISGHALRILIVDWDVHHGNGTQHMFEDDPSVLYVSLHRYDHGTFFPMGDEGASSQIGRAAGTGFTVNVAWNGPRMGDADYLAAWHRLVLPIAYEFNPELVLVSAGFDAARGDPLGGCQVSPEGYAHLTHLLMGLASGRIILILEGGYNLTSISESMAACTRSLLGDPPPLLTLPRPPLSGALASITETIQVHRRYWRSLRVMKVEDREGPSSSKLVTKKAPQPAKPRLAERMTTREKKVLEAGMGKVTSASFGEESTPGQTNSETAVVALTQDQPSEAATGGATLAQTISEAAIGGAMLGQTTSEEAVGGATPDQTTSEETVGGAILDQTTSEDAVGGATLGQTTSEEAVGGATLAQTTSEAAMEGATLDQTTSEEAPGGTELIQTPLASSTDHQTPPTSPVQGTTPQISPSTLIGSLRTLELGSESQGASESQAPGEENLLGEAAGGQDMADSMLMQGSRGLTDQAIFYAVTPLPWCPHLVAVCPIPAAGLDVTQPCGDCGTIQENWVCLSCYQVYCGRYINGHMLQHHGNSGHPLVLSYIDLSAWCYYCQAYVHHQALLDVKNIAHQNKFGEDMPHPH
Histone deacetylase 1, sequence (Q13547 whole entry, the tested form may be a part): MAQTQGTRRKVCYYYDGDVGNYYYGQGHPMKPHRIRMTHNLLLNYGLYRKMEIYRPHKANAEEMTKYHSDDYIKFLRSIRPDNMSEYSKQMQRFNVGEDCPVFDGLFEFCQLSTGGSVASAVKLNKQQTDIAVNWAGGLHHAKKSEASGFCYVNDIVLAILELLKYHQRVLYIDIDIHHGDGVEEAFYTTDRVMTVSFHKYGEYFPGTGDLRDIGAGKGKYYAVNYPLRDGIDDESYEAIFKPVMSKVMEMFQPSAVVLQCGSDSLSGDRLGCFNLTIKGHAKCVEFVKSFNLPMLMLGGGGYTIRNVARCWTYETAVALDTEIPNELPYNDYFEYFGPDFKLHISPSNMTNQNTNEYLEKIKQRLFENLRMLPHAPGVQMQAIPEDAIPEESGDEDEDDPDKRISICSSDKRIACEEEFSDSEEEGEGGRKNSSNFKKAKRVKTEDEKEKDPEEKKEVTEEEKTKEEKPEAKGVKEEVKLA
Histone deacetylase 4 (Homo sapiens), sequence (P56524 whole entry, the tested form may be a part): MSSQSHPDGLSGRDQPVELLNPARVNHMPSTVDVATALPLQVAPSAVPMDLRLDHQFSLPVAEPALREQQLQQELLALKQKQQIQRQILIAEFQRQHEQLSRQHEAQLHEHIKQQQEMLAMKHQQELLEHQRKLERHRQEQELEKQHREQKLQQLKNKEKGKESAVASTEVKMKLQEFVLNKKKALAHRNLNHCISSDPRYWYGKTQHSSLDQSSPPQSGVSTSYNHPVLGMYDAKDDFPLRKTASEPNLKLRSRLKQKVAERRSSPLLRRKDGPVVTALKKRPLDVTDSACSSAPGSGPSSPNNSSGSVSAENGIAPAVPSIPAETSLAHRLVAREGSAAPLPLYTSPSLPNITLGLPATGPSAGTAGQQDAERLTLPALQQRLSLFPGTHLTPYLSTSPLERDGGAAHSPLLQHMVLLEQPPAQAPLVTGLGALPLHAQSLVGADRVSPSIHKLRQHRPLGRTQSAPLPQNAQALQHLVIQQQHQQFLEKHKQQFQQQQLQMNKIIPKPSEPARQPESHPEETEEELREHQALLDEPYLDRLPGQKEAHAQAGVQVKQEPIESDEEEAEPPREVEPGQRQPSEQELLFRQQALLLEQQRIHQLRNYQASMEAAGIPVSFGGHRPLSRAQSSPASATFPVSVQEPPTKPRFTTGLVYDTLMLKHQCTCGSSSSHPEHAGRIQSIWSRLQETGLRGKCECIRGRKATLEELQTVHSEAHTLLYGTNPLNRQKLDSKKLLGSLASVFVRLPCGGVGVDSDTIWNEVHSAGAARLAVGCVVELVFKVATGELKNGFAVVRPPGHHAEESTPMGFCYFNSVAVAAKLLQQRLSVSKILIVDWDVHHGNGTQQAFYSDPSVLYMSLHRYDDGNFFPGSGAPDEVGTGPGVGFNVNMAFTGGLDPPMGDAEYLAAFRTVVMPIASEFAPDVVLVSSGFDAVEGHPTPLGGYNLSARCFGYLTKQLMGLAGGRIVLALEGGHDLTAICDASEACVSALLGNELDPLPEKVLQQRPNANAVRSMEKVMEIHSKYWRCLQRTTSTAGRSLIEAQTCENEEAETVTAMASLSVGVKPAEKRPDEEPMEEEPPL
Tyrosine-protein kinase JAK2, sequence (O60674 whole entry, the tested form may be a part): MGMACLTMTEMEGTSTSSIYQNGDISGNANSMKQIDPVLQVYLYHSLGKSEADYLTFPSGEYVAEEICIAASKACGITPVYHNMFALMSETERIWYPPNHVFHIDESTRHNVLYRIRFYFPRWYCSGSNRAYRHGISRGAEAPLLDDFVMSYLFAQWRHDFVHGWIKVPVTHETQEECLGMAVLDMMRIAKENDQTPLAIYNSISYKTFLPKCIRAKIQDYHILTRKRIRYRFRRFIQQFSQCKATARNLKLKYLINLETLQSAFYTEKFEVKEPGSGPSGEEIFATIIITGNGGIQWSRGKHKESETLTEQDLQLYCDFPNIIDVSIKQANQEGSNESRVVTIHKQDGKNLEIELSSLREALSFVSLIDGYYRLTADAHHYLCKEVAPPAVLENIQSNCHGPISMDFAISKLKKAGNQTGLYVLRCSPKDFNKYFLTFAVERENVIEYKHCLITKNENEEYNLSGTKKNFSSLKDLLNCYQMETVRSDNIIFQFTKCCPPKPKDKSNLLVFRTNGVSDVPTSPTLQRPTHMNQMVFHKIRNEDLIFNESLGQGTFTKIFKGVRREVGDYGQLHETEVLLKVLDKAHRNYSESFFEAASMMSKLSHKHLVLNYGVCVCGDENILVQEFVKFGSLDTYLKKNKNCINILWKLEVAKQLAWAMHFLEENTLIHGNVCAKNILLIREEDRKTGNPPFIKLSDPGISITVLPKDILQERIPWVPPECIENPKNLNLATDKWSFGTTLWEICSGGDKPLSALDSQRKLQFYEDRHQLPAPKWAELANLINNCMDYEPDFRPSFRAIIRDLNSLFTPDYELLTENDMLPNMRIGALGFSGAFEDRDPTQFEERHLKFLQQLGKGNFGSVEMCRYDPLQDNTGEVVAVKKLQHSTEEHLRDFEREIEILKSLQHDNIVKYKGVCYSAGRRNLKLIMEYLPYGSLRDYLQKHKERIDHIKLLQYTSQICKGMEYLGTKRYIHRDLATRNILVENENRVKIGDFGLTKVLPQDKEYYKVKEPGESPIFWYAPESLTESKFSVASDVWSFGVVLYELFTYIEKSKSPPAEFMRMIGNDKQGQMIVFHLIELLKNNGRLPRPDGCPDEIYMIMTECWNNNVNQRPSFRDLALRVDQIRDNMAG
Histone deacetylase 8, sequence (Q9BY41 whole entry, the tested form may be a part): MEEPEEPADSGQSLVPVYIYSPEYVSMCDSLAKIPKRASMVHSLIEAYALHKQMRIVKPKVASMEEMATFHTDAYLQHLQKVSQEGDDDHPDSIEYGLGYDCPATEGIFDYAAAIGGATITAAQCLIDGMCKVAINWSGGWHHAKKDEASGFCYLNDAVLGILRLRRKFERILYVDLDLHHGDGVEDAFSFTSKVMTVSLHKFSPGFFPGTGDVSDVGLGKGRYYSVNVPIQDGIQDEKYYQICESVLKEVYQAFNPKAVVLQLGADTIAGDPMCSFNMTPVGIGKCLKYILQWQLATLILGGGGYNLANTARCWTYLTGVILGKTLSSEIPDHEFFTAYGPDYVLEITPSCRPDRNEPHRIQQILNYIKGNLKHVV
Inhibitor of nuclear factor kappa-B kinase subunit beta (Homo sapiens), sequence (O14920 whole entry, the tested form may be a part): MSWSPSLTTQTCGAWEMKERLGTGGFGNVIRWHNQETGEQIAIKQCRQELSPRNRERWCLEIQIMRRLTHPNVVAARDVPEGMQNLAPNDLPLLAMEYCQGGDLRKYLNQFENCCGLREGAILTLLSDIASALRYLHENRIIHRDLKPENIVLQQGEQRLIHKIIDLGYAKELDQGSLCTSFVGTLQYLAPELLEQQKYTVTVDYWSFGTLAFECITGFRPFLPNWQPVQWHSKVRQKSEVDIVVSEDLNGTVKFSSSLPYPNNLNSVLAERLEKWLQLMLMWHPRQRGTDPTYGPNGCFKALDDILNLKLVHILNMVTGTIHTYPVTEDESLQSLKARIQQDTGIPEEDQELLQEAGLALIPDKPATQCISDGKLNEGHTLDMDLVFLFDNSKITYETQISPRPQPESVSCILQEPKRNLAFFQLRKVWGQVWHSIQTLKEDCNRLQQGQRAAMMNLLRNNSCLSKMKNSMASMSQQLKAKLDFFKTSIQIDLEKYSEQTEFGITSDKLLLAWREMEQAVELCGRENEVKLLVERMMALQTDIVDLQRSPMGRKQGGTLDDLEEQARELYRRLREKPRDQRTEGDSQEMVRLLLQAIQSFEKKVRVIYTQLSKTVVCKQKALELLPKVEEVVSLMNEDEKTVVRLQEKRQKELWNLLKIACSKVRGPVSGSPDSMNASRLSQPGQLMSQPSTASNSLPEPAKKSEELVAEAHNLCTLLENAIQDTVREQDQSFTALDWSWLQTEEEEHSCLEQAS

O=C(CCCCCCn1cc(-c2ncnc3[nH]ccc23)cn1)NO
viability at 24 h, 100 µM [1]: 56% | IC50 [2]: 0.469 µM | IC50 [3]: 0.0069 µM | IC50 [4]: 0.569 µM | Activity [5]: 0% | Activity [6]: 29% | Activity [7]: 30% | inhibition [8]: 23% | IC50 [9]: 0.79 µM | IC50 [10]: 2.41 µM | IC50 [11]: 1.33 µM | IC50 [12]: 0.15 µM | IC50 [13]: 0.74 µM | IC50 [14]: 0.46 µM | IC50 [15]: 0.45 µM | IC50 [16]: 0.57 µM | inhibition [17]: Active | inhibition [18]: Active | Activity [19]: Dose-dependent effect | Drug uptake [20]: Active
